Source: ChEMBL document CHEMBL4673376 (Bioorg Med Chem Lett, 2021)

Key:
Maltase-glucoamylase [1] = target: T1, Maltase-glucoamylase (Homo sapiens, UniProt O43451); assay: Inhibition of human intestinal maltase; format: tissue-based, Intestine
In short: (§1)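 Enzyme preparations came from small intestine tissue (rat or human, as the line states). Inhibition is reported as IC50.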

[2] = Inhibition of rat intestinal isomaltase; format: tissue-based, Intestine; in short: as §1
[3] = Inhibition of rat intestinal sucrase; format: tissue-based, Intestine; in short: as §1
[4] = Inhibition of rat intestinal maltase; format: tissue-based, Intestine; in short: as §1
[5] = Inhibition of rat intestinal isomaltase using isomaltose as substrate incubated for 30 mins and immediately heated for 2 mins by glucose oxidase method; format: tissue-based, Intestine; in short: as §1
[6] = Inhibition of rat intestinal sucrase using sucrose as substrate incubated for 30 mins and immediately heated for 2 mins by glucose oxidase method; format: tissue-based, Intestine; in short: as §1
[7] = Inhibition of rat intestinal maltase using maltose as substrate incubated for 30 mins and immediately heated for 2 mins by glucose oxidase method; format: tissue-based, Intestine; in short: as §1
Maltase-glucoamylase [8] = target: T1, Maltase-glucoamylase; assay: Inhibition of recombinant human maltase-glucoamylase using p-nitrophenyl-alpha-D-glucopyranoside as substrate incubated for 35 mins by microtiter plate reader analysis
Maltase-glucoamylase [9] = target: T1, Maltase-glucoamylase; assay: Inhibition of human intestinal maltase using maltose as substrate incubated for 30 mins and immediately heated for 2 mins by glucose oxidase method; format: tissue-based, Intestine; in short: as §1

T1 sequence (O43451 whole entry): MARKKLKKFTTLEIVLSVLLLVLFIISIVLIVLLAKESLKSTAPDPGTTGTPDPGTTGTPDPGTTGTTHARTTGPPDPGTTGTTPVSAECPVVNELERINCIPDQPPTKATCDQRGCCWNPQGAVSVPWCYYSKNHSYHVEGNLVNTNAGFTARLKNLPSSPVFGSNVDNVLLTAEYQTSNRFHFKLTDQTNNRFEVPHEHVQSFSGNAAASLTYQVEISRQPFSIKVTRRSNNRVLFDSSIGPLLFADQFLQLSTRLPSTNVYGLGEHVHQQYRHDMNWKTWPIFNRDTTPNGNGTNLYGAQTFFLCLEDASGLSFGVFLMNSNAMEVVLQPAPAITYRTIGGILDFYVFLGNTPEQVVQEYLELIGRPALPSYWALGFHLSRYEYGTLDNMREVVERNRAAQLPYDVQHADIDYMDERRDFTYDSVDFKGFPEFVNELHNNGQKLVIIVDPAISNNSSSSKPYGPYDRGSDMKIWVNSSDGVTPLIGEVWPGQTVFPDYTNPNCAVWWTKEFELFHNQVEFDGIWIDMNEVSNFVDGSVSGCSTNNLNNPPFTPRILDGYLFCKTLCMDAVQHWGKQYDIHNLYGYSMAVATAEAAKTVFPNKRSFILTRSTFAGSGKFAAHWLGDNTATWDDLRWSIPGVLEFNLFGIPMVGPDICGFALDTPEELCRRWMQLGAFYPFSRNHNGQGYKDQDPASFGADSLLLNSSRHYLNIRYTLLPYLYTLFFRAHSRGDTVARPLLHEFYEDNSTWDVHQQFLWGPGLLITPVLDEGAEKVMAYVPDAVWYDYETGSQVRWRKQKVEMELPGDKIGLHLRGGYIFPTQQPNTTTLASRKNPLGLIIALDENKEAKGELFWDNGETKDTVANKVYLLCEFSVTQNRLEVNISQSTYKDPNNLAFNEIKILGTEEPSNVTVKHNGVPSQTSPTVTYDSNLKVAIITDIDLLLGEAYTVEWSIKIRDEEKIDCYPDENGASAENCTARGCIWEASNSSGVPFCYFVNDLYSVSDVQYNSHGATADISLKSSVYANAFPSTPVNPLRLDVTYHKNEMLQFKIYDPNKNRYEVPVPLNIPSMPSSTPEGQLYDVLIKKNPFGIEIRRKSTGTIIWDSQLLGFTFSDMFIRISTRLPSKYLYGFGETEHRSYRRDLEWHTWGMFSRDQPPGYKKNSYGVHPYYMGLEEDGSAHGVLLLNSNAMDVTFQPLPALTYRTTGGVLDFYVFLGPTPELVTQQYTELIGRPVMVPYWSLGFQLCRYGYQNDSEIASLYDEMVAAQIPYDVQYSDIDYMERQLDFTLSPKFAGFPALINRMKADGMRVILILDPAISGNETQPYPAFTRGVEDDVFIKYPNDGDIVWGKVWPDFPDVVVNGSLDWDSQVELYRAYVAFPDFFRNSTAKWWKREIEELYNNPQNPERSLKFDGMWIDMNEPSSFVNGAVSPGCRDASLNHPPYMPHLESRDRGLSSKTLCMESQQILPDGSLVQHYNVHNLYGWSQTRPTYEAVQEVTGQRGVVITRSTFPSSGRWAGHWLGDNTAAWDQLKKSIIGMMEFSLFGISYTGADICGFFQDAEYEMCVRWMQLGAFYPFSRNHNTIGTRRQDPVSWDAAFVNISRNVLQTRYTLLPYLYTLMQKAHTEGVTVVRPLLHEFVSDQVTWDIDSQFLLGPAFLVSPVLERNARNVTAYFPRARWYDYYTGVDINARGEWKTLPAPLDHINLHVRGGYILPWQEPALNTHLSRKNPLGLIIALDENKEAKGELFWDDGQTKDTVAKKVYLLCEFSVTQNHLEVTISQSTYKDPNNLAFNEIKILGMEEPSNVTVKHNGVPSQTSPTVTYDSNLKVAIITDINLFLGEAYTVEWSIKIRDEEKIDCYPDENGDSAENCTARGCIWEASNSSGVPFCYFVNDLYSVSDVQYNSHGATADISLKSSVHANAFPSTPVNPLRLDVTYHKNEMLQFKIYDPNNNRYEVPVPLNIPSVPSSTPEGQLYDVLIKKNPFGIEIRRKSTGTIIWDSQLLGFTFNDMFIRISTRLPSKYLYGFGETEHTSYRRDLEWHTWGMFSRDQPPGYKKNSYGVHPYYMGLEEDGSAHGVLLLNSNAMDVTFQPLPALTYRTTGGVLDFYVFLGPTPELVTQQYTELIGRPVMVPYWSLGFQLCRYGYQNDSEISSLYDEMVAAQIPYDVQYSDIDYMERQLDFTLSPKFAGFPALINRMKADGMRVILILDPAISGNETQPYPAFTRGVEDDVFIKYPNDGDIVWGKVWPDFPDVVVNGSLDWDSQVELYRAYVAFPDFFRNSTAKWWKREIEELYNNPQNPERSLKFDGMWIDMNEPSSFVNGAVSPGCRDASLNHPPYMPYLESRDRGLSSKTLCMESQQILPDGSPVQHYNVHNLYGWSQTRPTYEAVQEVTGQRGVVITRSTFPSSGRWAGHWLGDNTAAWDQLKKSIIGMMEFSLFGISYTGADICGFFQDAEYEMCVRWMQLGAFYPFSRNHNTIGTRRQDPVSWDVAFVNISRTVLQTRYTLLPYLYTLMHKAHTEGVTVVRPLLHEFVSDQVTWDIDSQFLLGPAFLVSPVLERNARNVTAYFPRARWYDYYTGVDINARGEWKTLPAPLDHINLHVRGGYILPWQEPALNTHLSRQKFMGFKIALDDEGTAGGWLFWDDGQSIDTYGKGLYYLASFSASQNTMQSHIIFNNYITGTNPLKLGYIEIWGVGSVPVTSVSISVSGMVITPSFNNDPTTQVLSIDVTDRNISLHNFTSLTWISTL

| SMILES | IC50 (Maltase-glucoamylase [1]) [µM] | IC50 [2] [µM] | IC50 [3] [µM] | IC50 [4] [µM] | IC50 [5] [µM] | IC50 [6] [µM] | IC50 [7] [µM] | Ki (Maltase-glucoamylase [8]) [µM] | IC50 (Maltase-glucoamylase [9]) [µM] |
| --- | --- | --- | --- | --- | --- | --- | --- | --- | --- |
| CCC[C@@H](O)[C@H](O)[C@H](O)C[S@+]1C[C@@H](O)[C@H](O)[C@H]1CO | 5 | 0.49 | 1.4 | 4.8 |  |  |  |  |  |
| C[C@H]1O[C@H](O[C@H]2[C@H](O)[C@@H](O)[C@@H](O[C@H]3[C@H](O)[C@@H](O)C(O)O[C@@H]3CO)O[C@@H]2CO)[C@H](O)[C@@H](O)[C@@H]1N[C@H]1C=C(CO)[C@@H](O)[C@H](O)[C@H]1O (stereo partly specified) [ACARBOSE] |  | 645 | 1.5 | 1.7 |  |  |  |  |  |
| CCCCCCCCCCCCCC[S@+]1C[C@@H](O)[C@H](O)[C@H]1CO |  |  |  |  |  |  |  | 6 |  |
| CCCCCCCC[C@@H](O)[C@H](OS(=O)(=O)[O-])[C@H](O)C[S@+]1C[C@@H](O)[C@H](O)[C@H]1CO | 1.2 | 5.4 | 0.15 | 7.2 |  |  |  |  |  |
| CCCC[S+]1C[C@@H](O)[C@H](O)[C@H]1CO (single isomer, unassigned) |  |  |  |  |  |  |  | 32 |  |
| CCCCCCCCCC[C@@H](O)[C@H](OS(=O)(=O)[O-])[C@H](O)C[S@+]1C[C@@H](O)[C@H](O)[C@H]1CO | 1.5 | 4.4 | 0.17 | 6.3 |  |  |  |  |  |
| CCCCCC[C@@H](O)[C@H](OS(=O)(=O)[O-])[C@H](O)C[S@+]1C[C@@H](O)[C@H](O)[C@H]1CO | 1.7 | 4.8 | 0.29 | 7.7 |  |  |  |  |  |
| CCCCCCCC[C@@H](O)[C@H](O)[C@H](O)C[S@+]1C[C@@H](O)[C@H](O)[C@H]1CO | 2 | 0.4 | 0.38 | 2.5 |  |  |  |  |  |

More lines, now with the values ahead:

| IC50 (Maltase-glucoamylase [1]) [µM] | IC50 [2] [µM] | IC50 [3] [µM] | IC50 [4] [µM] | IC50 [5] [µM] | IC50 [6] [µM] | IC50 [7] [µM] | Ki (Maltase-glucoamylase [8]) [µM] | IC50 (Maltase-glucoamylase [9]) [µM] | SMILES |
| --- | --- | --- | --- | --- | --- | --- | --- | --- | --- |
|  |  |  |  | 1.3 | 1.6 | 5.2 |  |  | O=S(=O)([O-])O[C@@H](CO)[C@H](O)C[S@+]1C[C@@H](O)[C@H](O)[C@H]1CO [SALACINOL] |
| 4.8 | 2.9 | 0.73 | 5.4 |  |  |  |  |  | CCC[C@@H](O)[C@H](OS(=O)(=O)[O-])[C@H](O)C[S@+]1C[C@@H](O)[C@H](O)[C@H]1CO |
|  |  |  |  | 0.3 | 1.3 | 8 |  | 9 | [O-][C@@H](CO)[C@H](O)C[S@+]1C[C@@H](O)[C@H](O)[C@H]1CO [NEOSALACINOL] |
